Measurements from ChEMBL document CHEMBL3045119, “Synthesis and fungicidal activity of novel aminophenazine-1-carboxylate derivatives” (J Agric Food Chem, 2010).
Converted amounts (≈) assume the structure as drawn.

Tests used:
[1] = test system: Botryosphaeria berengeriana; assay: Fungicidal activity against Botryosphaeria berengeriana assessed as inhibition of mycelium growth at 50 ug/mL by mycelium growth rate method; type: functional
Method in brief: (§1)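 Mycelium growth rate method: colony diameters measured once mycelia had grown completely, and the relative inhibition rate (%) calculated from the diameters by formula. Phenazine-1-carboxylic acid ran as control. Values are the average of three replicate results.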

[2] = test system: Fusarium graminearum; assay: Fungicidal activity against Fusarium graminearum assessed as inhibition of mycelium growth at 50 ug/mL by mycelium growth rate method; type: functional; method in brief: as §1
[3] = test system: Fusarium oxysporum; assay: Fungicidal activity against Fusarium oxysporum assessed as inhibition of mycelium growth at 50 ug/mL by mycelium growth rate method; type: functional; method in brief: as §1
[4] = test system: Mycosphaerella arachidis; assay: Fungicidal activity against Mycosphaerella arachidis assessed as inhibition of mycelium growth at 50 ug/mL by mycelium growth rate method; type: functional; method in brief: as §1
[5] = test system: Alternaria solani; assay: Fungicidal activity against Alternaria solani assessed as inhibition of mycelium growth at 50 ug/mL by mycelium growth rate method; type: functional; method in brief: as §1
[6] = test system: Botryosphaeria berengeriana; assay: Fungicidal activity against Botryosphaeria berengeriana assessed as inhibition of mycelium growth by mycelium growth rate method; type: functional, organism-based; method in brief: as §1
[7] = test system: Fusarium graminearum; assay: Fungicidal activity against Fusarium graminearum assessed as inhibition of mycelium growth by mycelium growth rate method; type: functional, organism-based; method in brief: as §1
[8] = test system: Fusarium oxysporum; assay: Fungicidal activity against Fusarium oxysporum assessed as inhibition of mycelium growth by mycelium growth rate method; type: functional, organism-based; method in brief: as §1
[9] = test system: Mycosphaerella arachidis; assay: Fungicidal activity against Mycosphaerella arachidis assessed as inhibition of mycelium growth by mycelium growth rate method; type: functional, organism-based; method in brief: as §1
[10] = test system: Alternaria solani; assay: Fungicidal activity against Alternaria solani assessed as inhibition of mycelium growth by mycelium growth rate method; type: functional, organism-based; method in brief: as §1

SMILES | inhibition at 50 µg/mL [1] | inhibition at 50 µg/mL [2] | inhibition at 50 µg/mL [3] | inhibition at 50 µg/mL [4] | inhibition at 50 µg/mL [5] | EC50 [6] | EC50 [7] | EC50 [8] | EC50 [9] | EC50 [10]
COC(=O)c1cccc2nc3cc(C(=O)CCc4ccccc4)ccc3nc12 | 0% | 2.4% | 11.1% | 2.6% | 19.1% |  |  |  |  | 
COC(=O)c1cccc2nc3cc(N)ccc3nc12 | 25% | 15.1% | 10.8% | 0% | 33.3% |  |  |  |  | 
CCCOC(=O)c1cccc2nc3ccc(N)cc3nc12 | 48.6% | 27.3% | 33.3% | 20% | 20.2% |  |  |  |  | 
COC(=O)c1cccc2nc3c(C(=O)CCCCl)cccc3nc12 | 41.1% | 25% | 0% | 0% | 13.8% |  |  |  |  | 
Nc1ccc2nc3cccc(C(=O)O)c3nc2c1 | 9.6% | 33.9% | 6.9% | 11.5% | 5.9% |  |  |  |  | 
COC(=O)c1cccc2nc3cc(C(=O)CCCCl)ccc3nc12 | 0% | 36.8% | 0% | 7.7% | 37.7% |  |  |  |  | 
COC(=O)c1cccc2nc3c(NC(=O)CCCCl)c([N+](=O)[O-])ccc3nc12 | 34.4% | 40.4% | 16.3% | 35% | 20.5% |  |  |  |  | 
CCCCOC(=O)c1cccc2nc3cc(OCCCC)c(N)cc3nc12 | 34.3% | 42.4% | 20% | 16.7% | 17.4% |  |  |  |  | 
COC(=O)c1cccc2nc3cc(C(C)=O)ccc3nc12 | 3.9% | 12.7% | 0% | 0% | 3.3% |  |  |  |  | 
Nc1ccc2nc3c(C(=O)O)cccc3nc2c1 | 4.9% | 1.6% | 2.7% | 11.1% | 5.1% |  |  |  |  | 
COC(=O)c1cccc2nc3c(N)c([N+](=O)[O-])cc([N+](=O)[O-])c3nc12 | 50% | 57.6% | 32% | 22.2% | 21.7% |  |  |  |  | 
CCCCOC(=O)c1cccc2nc3cc(N)ccc3nc12 | 29.6% | 7.3% | 13.3% | 17.4% | 43.3% |  |  |  |  | 
CCCOC(=O)c1cccc2nc3cc(N)c(OCCC)cc3nc12 | 26.5% | 20% | 0% | 21.7% | 20% |  |  |  |  | 
COC(=O)c1cccc2nc3c(S(=O)(=O)c4ccc([N+](=O)[O-])cc4)cccc3nc12 | 17.9% | 31.8% | 17.9% | 25% | 13.8% |  |  |  |  | 
COC(=O)c1cccc2nc3c(S(=O)(=O)c4ccccc4[N+](=O)[O-])cccc3nc12 | 28.6% | 43.2% | 0% | 0% | 3.4% |  |  |  |  | 
CCCCOC(=O)c1cccc2nc3c(N)c([N+](=O)[O-])cc([N+](=O)[O-])c3nc12 | 42.9% | 53% | 24% | 5.6% | 17.4% |  |  |  |  | 
CCOC(=O)c1cccc2nc3ccc(N)cc3nc12 | 51.4% | 20% | 16.7% | 12% | 20% |  |  |  |  | 
COC(=O)c1cccc2nc3cc(C(=O)COC(C)=O)ccc3nc12 | 1.8% | 4.8% | 5.3% | 4% | 6.5% |  |  |  |  | 
O=C(O)c1cccc2nc3ccccc3nc12 [PHENAZINE-1-CARBOXYLIC ACID] | 100% | 43.1% | 65.4% | 92.3% | 100% | 3.58 µg/mL (≈ 16 µM) | > 50 µg/mL | 14.9 µg/mL (≈ 66.5 µM) | 13.2 µg/mL (≈ 58.9 µM) | 18.5 µg/mL (≈ 82.5 µM)
CCCCOC(=O)c1cccc2nc3c(NC(=O)CCCCl)c([N+](=O)[O-])ccc3nc12 | 37.1% | 51.5% | 16% | 11.1% | 17.4% |  |  |  |  | 
